Molecules are shown by their SMILES. Values after ≈ are worked out from the molar mass of the structure shown.

From ChEMBL document CHEMBL1148547, “The structure-activity relationships of mansonone F, a potent anti-MRSA sesquiterpenoid quinone: SAR studies on the C6 and C9 analogs” (2006) come the findings set out here.

What all share (format): functional
In one assay the test system is Bacillus subtilis. In words: Antibacterial activity against Bacillus subtilis ATCC 6633. In a few lines: (§1)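 MIC by agar dilution on Mueller–Hinton agar, following the NCCLS procedure.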
In the next assay the test system is Bacillus cereus. In words: Antibacterial activity against Bacillus cereus ATCC 27348. The method in brief:
as §1

Assay [1] has as its system Staphylococcus aureus. The assay can be described thus: Antibacterial activity against Staphylococcus aureus ATCC 25923. The method in brief:
as §1

For assay [2], the system named is Staphylococcus aureus. In words: Antibacterial activity against Staphylococcus aureus ATCC 6538P. The method in brief: as §1
Assay [3] deals with Staphylococcus epidermidis. In words: Antibacterial activity against Staphylococcus epidermidis ATCC 12228. In a few lines:
as §1

A further assay deals with Klebsiella pneumoniae. The assay can be described thus: Antibacterial activity against Klebsiella pneumoniae ATCC 10031. The method in brief:
as §1

Assay [4] relates to Staphylococcus aureus. In words: Antibacterial activity against Staphylococcus aureus. The method in brief:
as §1

For assay [5], the system named is Micrococcus luteus. The assay can be described thus: Antibacterial activity against Micrococcus luteus ATCC 9341. The method in brief:
as §1

Assay [6] relates to Staphylococcus aureus. The assay can be described thus: Antibacterial activity against Staphylococcus aureus ATCC 29213. In a few lines:
as §1

Assay [7] has as its system Micrococcus luteus. The assay can be described thus: Antibacterial activity against Micrococcus luteus ATCC 10240. In a few lines: as §1
In assay [8] the test system is Staphylococcus aureus. The assay can be described thus: Antibacterial activity against methicillin-resistant Staphylococcus aureus. The method in brief: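 Agar dilution MIC on Mueller–Hinton agar, run per the NCCLS procedure. Test organisms were clinical isolates collected from Seoul hospitals between 1997 and 1999 and stored at -70 °C until use.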

As for `CCCCc1ccc2c3c1C(=O)C(=O)C(C)=C3OC=C2C`, the MIC against Bacillus subtilis is 0.5 µg/mL (≈ 1.77 µM); against Bacillus cereus, 1 µg/mL (≈ 3.54 µM); in the assay on Staphylococcus aureus [1], 0.25 µg/mL (≈ 0.885 µM); against Staphylococcus aureus [2] it was 0.25 µg/mL (≈ 0.885 µM); in assay [3], 0.25 µg/mL (≈ 0.885 µM); with Klebsiella pneumoniae, 2 µg/mL (≈ 7.08 µM). Further, the MIC amounted to 0.25 µg/mL (≈ 0.885 µM) in the assay with Staphylococcus aureus [4] (Smith); 0.5 µg/mL (≈ 1.77 µM) with Staphylococcus aureus [4] (TMS 33); 0.25 µg/mL (≈ 0.885 µM) against Staphylococcus aureus [4] (TMS 64); 0.25 µg/mL (≈ 0.885 µM) with Staphylococcus aureus [4] (TMS 417); 0.25 µg/mL (≈ 0.885 µM) in the assay on Micrococcus luteus [5]; 0.25 µg/mL (≈ 0.885 µM) against Staphylococcus aureus [6]. In addition, in the assay with Micrococcus luteus [7], the MIC amounted to 0.25 µg/mL (≈ 0.885 µM). In addition, the MIC50 in the assay on Staphylococcus aureus [8] worked out at 0.5 µg/mL (≈ 1.77 µM). Besides, the MIC90 in the assay with Staphylococcus aureus [8] came to 0.5 µg/mL (≈ 1.77 µM).
Take `COc1ccc2c3c1C(=O)C(=O)C(C)=C3OC=C2C`: in the assay with Staphylococcus aureus [8], the MIC50 is 8 µg/mL (≈ 31.2 µM) and the MIC90 came out at 8 µg/mL (≈ 31.2 µM).
In the assay on Staphylococcus aureus [8], `CC1=COC2=C(C)C(=O)C(=O)c3c(C(C)C)ccc1c32` displayed an MIC50 of 4 µg/mL (≈ 14.9 µM) and an MIC90 of 16 µg/mL (≈ 59.6 µM).
The like results for `CC1=COC2=C(C)C(=O)C(=O)c3c(CCC(C)C)ccc1c32` were, in that order, 8 µg/mL (≈ 27 µM) and 16 µg/mL (≈ 54 µM).
In the case of `CCc1ccc2c3c1C(=O)C(=O)C(C)=C3OC=C2C`, in the assay with Staphylococcus aureus [8], the MIC50 amounted to 8 µg/mL (≈ 31.5 µM) and the MIC90 came out at 16 µg/mL (≈ 62.9 µM).
For the compound `CN[C@H](CC(C)C)C(=O)N[C@H]1C(=O)N[C@@H](CC(N)=O)C(=O)N[C@H]2C(=O)N[C@H]3C(=O)N[C@H](C(=O)N[C@H](C(=O)O)c4cc(O)cc(O)c4-c4cc3ccc4O)[C@H](O)c3ccc(c(Cl)c3)Oc3cc2cc(c3O[C@@H]2O[C@H](CO)[C@@H](O)[C@H](O)[C@H]2O[C@H]2C[C@](C)(N)[C@H](O)[C@H](C)O2)Oc2ccc(cc2Cl)[C@H]1O` [VANCOMYCIN], the MIC against Bacillus subtilis is 0.5 µg/mL (≈ 0.345 µM); in the assay with Bacillus cereus, 4 µg/mL (≈ 2.76 µM); against Staphylococcus aureus [1], 8 µg/mL (≈ 5.52 µM); in assay [3], 8 µg/mL (≈ 5.52 µM); against Klebsiella pneumoniae it was above 32 µg/mL; with Micrococcus luteus [5] it was 8 µg/mL (≈ 5.52 µM). Moreover, the lowest concentration to inhibit growth against Micrococcus luteus [7] (MIC) was 4 µg/mL (≈ 2.76 µM). In the assay on Staphylococcus aureus [8], this compound gave an MIC50 of 2 µg/mL (≈ 1.38 µM). This compound also showed an MIC90 with Staphylococcus aureus [8] of 2 µg/mL (≈ 1.38 µM).
In the case of `CC1=COC2=C(CBr)C(=O)C(=O)c3c(C)ccc1c32`, in the assay with Staphylococcus aureus [8], the MIC50 is 16 µg/mL (≈ 50.1 µM) and the MIC90 stood at 16 µg/mL (≈ 50.1 µM).
In the assay on Staphylococcus aureus [8], `CC1=COC2=CC(=O)C(=O)c3cccc1c32` registered an MIC50 above 32 µg/mL and an MIC90 above 32 µg/mL.
Turning to `CC1=COC2=C(C)C(=O)C(=O)c3cccc1c32`, in the assay with Staphylococcus aureus [8], the MIC50 stood at 8 µg/mL (≈ 35.4 µM) and the MIC90 is 8 µg/mL (≈ 35.4 µM).
In the case of `CCCC1=C2OC=C(C)c3ccc(C)c(c32)C(=O)C1=O`, in the assay on Staphylococcus aureus [8], the MIC50 turned out to be 4 µg/mL (≈ 14.9 µM) and the MIC90 worked out at 8 µg/mL (≈ 29.8 µM).
For `CC1=COC2=C(C)C(=O)C(=O)c3c(C)ccc1c32` [MANSONONE F], the MIC is 2 µg/mL (≈ 8.32 µM) with Bacillus subtilis; 4 µg/mL (≈ 16.6 µM) in the assay with Bacillus cereus; 1 µg/mL (≈ 4.16 µM) with Staphylococcus aureus [1]; 4 µg/mL (≈ 16.6 µM) in the assay with Staphylococcus aureus [2]; 0.5 µg/mL (≈ 2.08 µM) in [3]; 8 µg/mL (≈ 33.3 µM) in the assay with Klebsiella pneumoniae. Also, the minimal inhibitory concentration (MIC) came out at 4 µg/mL (≈ 16.6 µM) with Staphylococcus aureus [4] (Smith); 8 µg/mL (≈ 33.3 µM) in the assay with Staphylococcus aureus [4] (TMS 33); 8 µg/mL (≈ 33.3 µM) in the assay on Staphylococcus aureus [4] (TMS 64); 4 µg/mL (≈ 16.6 µM) in the assay with Staphylococcus aureus [4] (TMS 417); 1 µg/mL (≈ 4.16 µM) in the assay with Micrococcus luteus [5]; 4 µg/mL (≈ 16.6 µM) against Staphylococcus aureus [6]. The MIC with Micrococcus luteus [7] is 1 µg/mL (≈ 4.16 µM). Moreover, the MIC50 against Staphylococcus aureus [8] was found to be 2 µg/mL (≈ 8.32 µM). This compound yielded an MIC90 in the assay on Staphylococcus aureus [8] of 4 µg/mL (≈ 16.6 µM).
In the assay with Staphylococcus aureus [8], `CC1=COC2=C(Br)C(=O)C(=O)c3c(C)ccc1c32` came in with an MIC50 of 8 µg/mL (≈ 26.2 µM) and an MIC90 of 16 µg/mL (≈ 52.4 µM).
Take `CCC1=C2OC=C(C)c3ccc(C)c(c32)C(=O)C1=O`: in the assay on Staphylococcus aureus [8], the MIC50 came out at 16 µg/mL (≈ 62.9 µM) and the MIC90 is above 32 µg/mL.
For `COC(=O)C1=C2OC=C(C)c3ccc(C)c(c32)C(=O)C1=O` the same measures were 16 µg/mL (≈ 56.3 µM) and 32 µg/mL (≈ 113 µM).
In the assay on Staphylococcus aureus [8], `CCCCCCc1ccc2c3c1C(=O)C(=O)C(C)=C3OC=C2C` yielded an MIC50 of 8 µg/mL (≈ 25.8 µM) and an MIC90 of 16 µg/mL (≈ 51.5 µM).
In the assay with Staphylococcus aureus [8], `CC(=O)C1=C2OC=C(C)c3ccc(C)c(c32)C(=O)C1=O` returned an MIC50 of 16 µg/mL (≈ 59.6 µM) and an MIC90 of 32 µg/mL (≈ 119 µM).
With `CC1=COC2=CC(=O)C(=O)c3c(C)ccc1c32`, in the assay on Staphylococcus aureus [8], the MIC50 is 8 µg/mL (≈ 35.4 µM) and the MIC90 was found to be 16 µg/mL (≈ 70.7 µM).
Consider `CCCCCc1ccc2c3c1C(=O)C(=O)C(C)=C3OC=C2C`, for which, in the assay on Staphylococcus aureus [8], the MIC50 came out at 4 µg/mL (≈ 13.5 µM) and the MIC90 was determined as 8 µg/mL (≈ 27 µM).
As to `CCCc1ccc2c3c1C(=O)C(=O)C(C)=C3OC=C2C`, in the assay on Staphylococcus aureus [8], the MIC50 turned out to be 1 µg/mL (≈ 3.73 µM) and the MIC90 stood at 4 µg/mL (≈ 14.9 µM).
In the assay with Staphylococcus aureus [8], `COC(=O)c1ccc2c3c1C(=O)C(=O)C(C)=C3OC=C2C` yielded an MIC50 of 16 µg/mL (≈ 56.3 µM) and an MIC90 of 16 µg/mL (≈ 56.3 µM).

What is called MIC is the lowest concentration that inhibits growth of the organism. For orientation: MIC50 means the lowest concentration that inhibits either 50% of growth or 50% of the strains tested, depending on the study. Lower therefore signals greater potency. A word on the MIC90: it is an inhibitory concentration at the 90% level, which refers to growth in some studies and to a panel of isolates in others.
